# In ChEMBL document CHEMBL2057119, “Small molecules that protect against β-amyloid-induced cytotoxicity by inhibiting aggregation of β-amyloid” (Bioorg Med Chem, 2012):
# Calls of active or inactive are those of the source.
# What was measured:
# [1] = Cytotoxicity against mouse HT22 cells assessed as viability at 10 uM after 18 hrs by MTT assay; assay type: cell-based, HT-22; settings: read-out: Activity
# Method in brief: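 HT22 murine hippocampal cells were grown in DMEM with 10% FBS at 37 °C, 5% CO2, and plated at 5×10^3 cells/well. They were switched to plain DMEM and serum-starved for 1 h before exposure to compound at 10 µM for 18 h. MTT solution (5 mg/mL) was added for 4 h at 37 °C. Cells were solubilized in 50% DMF/10% SDS (pH 4.7) for 18 h, absorbance was read at 570/630 nm, and % cytotoxicity was calculated.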
# [2] = target: T1, Amyloid-beta precursor protein (Homo sapiens, UniProt P05067); experiment: Inhibition of amyloid beta (1 to 42) fibril formation at 10 uM after 1 hr by ThT spectrofluorometric analysis
# Method in brief: (§1)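 ThT diluted to 5 µM in 50 mM glycine buffer was then added. After 10 s of shaking, fluorescence was read at excitation 450 nm and emission 480 nm, as a measure of fibril formation.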
# [3] = target: T1, Amyloid-beta precursor protein; experiment: Inhibition of amyloid beta (25 to 35)-induced cell death in mouse HT22 cells at 10 uM after 18 hrs by MTT assay; assay type: cell-based; settings: HT-22, values are per cent of control
# Method in brief: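 HT22 cells were plated at 5×10^3 cells/well, serum-starved in plain DMEM for 1 h, and pretreated with compound for 1 h. Aβ(25–35) was prepared as a 10 mM DMSO stock, diluted 10-fold in PBS, and aggregated for 1 h at room temperature. It was then added at a final 25 µM, and cells were incubated for 18 h. Viability was measured by MTT (4 h), then solubilization in DMF/SDS and absorbance at 570/630 nm.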
# [4] = tested on: Mus musculus; experiment: Antialzheimer activity in po dosed ICR mouse assessed as reduction in amyloid beta (1 to 42)-induced spontaneous memory loss measured after 2 days by object recognition task relative to control; assay type: functional, organism-based
# Method in brief: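 ICV pre-aggregated Aβ(1–42) (10 nM, 50 µL) was given to male ICR mice, followed by once-daily oral doses in the 50–200 mg/kg series. The object recognition task ran on days 2–3. Exploration was defined as nose within 2 cm of and/or touching an object. Preference index = new-object exploration time / total exploration time. n = 10, mean ± SEM, t-test.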
# [5] = tested on: Mus musculus; experiment: Antialzheimer activity in ICR mouse assessed as increase in amyloid beta (1 to 42)-induced step-through latency at 100 mg/kg, po measured after 3 days by passive avoidance test; assay type: functional
# Method in brief: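 Male ICR mice got 50 µL of pre-aggregated Aβ(1–42) by ICV injection at 2.4 mm depth at bregma. The peptide was a 250 µM DMSO stock diluted in PBS to 10 nM and aggregated at 37 °C for 4 days. Oral compound was given at 100 mg/kg once daily, with testing on days 3–4. Training used a 0.25 mA, 3 s shock; step-through latency into the dark compartment was measured 24 h later. n = 10, mean ± SEM, t-test.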
# [6] = tested on: Mus musculus; experiment: Antialzheimer activity in ICR mouse assessed as reduction in amyloid beta (1 to 42)-induced spontaneous memory loss at 100 mg/kg, po measured after 2 days by object recognition task relative to control; assay type: functional; set-up: scale not given: the % may be the effect or the level left
# Method in brief: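 Male ICR mice received ICV pre-aggregated Aβ(1–42) at 10 nM (50 µL, 2.4 mm depth at bregma), then compound at 100 mg/kg po once daily. Object recognition ran on days 2–3. Exploration was counted as the nose directed at an object within 2 cm and/or touching it, and objects were cleaned to avoid olfactory cues. Preference index = exploration time for new object / total exploration time. n = 10, mean ± SEM.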
# [7] = tested on: Mus musculus; experiment: Antialzheimer activity in ICR mouse assessed as reduction in amyloid beta (1 to 42)-induced spontaneous memory loss at 100 mg/kg, po measured after 2 days by Y-maze test; assay type: functional; set-up: scale not given: the % may be the effect or the level left
# Method in brief: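 Aβ(1–42) at 10 nM in PBS (from a 250 µM DMSO stock) was aggregated at 37 °C for 6 days, then injected ICV (50 µL, 2.4 mm depth at bregma) into male ICR mice. Compound was given at 100 mg/kg po once daily, and the Y-maze test was on day 2. Each mouse explored a three-arm maze freely for 8 min. An entry counted when all four limbs were in an arm; spontaneous alternation was scored as three consecutive different-arm entries. n = 10, mean ± SEM.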
# [8] = target: T1, Amyloid-beta precursor protein; experiment: Inhibition of amyloid beta (1 to 42) aggregation at 2 uM after 2 hrs by SDS-PAGE and PICUP technique
# Method in brief: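 Aβ(1–42) was monomerized in HFIP (0.5 mM), dried, and redissolved in DMSO. It was incubated at 25 µM final in PBS (pH 7.3) with compound at 2 µM final for 2 h at 37 °C. Samples were photo-cross-linked (PICUP) with ammonium persulfate and Ru(bpy)3Cl2 using three 1 s irradiations, quenched, and boiled. Products were resolved on a 10–20% tris-tricine gel and silver-stained.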
# [9] = tested on: Mus musculus; experiment: Antialzheimer activity in amyloid beta (1 to 42)-challenged ICR mouse assessed as decrease in escape latency at 100 mg/kg, po measured after 7 days by water maze test; assay type: functional, organism-based; set-up: dose 100 mg/kg
# Method in brief: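 Male ICR mice were injected ICV with 50 µL of pre-aggregated Aβ(1–42) at 10 nM. Compound was then supplied for 7 days in pellet feed, each pellet containing 3 mg. Water maze training ran on days 3–7, and escape latency was recorded across training sessions. n = 10, mean ± SEM.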
# [10] = tested on: Mus musculus; experiment: Antialzheimer activity in po dosed ICR mouse assessed as increase in amyloid beta (1 to 42)-induced step-through latency measured after 3 days by passive avoidance test; assay type: functional, organism-based
# Method in brief: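 Male ICR mice received 50 µL of 10 nM Aβ(1–42) ICV at 2.4 mm depth at bregma, after pre-aggregation at 37 °C for 4 days. Oral doses were varied over 50–200 mg/kg, given once daily. Passive avoidance ran on days 3–4 with a 0.25 mA, 3 s training shock. Step-through latency to enter the dark compartment was recorded 24 h after training. n = 10, mean ± SEM, t-test.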
# [11] = tested on: Mus musculus; experiment: Antialzheimer activity in po dosed ICR mouse assessed as reduction in amyloid beta (1 to 42)-induced spontaneous memory loss measured after 2 days by Y-maze test; assay type: functional, organism-based
# Method in brief: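 Male ICR mice were injected ICV with 50 µL of Aβ(1–42) (10 nM, aggregated at 37 °C for 6 days). Various oral doses in the 50–200 mg/kg range followed, once daily. On day 2, each mouse moved freely in a three-arm Y-maze for 8 min. An arm entry required all four limbs inside, and spontaneous alternation was derived from the entry sequence. n = 10, mean ± SEM, t-test.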
# [12] = target: T1, Amyloid-beta precursor protein; experiment: Inhibition of amyloid beta (1 to 42) fibril formation after 1 hr by ThT spectrofluorometric analysis; method in brief: as §1
# [13] = target: T1, Amyloid-beta precursor protein; experiment: Viability of cells treated with amyloid beta (25 to 35) in mouse HT22 cells at 25 uM after 18 hrs by MTT assay; settings: HT-22
# T1 sequence (P05067 whole entry): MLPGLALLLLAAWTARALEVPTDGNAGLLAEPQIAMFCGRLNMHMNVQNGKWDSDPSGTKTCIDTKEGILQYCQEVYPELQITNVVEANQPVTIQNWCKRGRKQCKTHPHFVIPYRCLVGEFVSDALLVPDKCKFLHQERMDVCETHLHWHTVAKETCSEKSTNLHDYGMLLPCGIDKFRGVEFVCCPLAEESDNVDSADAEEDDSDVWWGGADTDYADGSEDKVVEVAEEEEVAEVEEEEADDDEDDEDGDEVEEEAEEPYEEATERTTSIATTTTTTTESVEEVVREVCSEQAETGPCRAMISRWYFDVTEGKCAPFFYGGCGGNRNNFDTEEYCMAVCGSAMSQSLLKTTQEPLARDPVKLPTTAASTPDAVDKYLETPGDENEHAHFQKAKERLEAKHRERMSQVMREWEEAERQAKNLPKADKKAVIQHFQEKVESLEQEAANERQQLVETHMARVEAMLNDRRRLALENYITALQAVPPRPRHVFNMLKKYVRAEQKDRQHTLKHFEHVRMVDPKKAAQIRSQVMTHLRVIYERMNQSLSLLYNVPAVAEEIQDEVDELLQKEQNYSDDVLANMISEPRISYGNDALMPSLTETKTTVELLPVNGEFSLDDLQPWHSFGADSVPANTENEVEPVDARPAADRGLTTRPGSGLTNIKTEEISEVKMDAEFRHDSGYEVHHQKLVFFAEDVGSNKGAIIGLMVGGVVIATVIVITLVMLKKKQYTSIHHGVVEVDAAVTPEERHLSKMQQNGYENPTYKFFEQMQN
Molecule,"viability at 18 h, 10 µM [1] [%]",inhibition [2] [%],other results
COc1nc(/C=C/c2ccc(O)c(N(C)C)c2)cc(/C=C/c2ccc(O)c(N(C)C)c2)n1,96.6,74.1,"viability, % of control [3]: 59%"
C(=C\c1cccc(/C=C/c2ccccc2)c1)/c1ccccc1,,19.8,
COc1ccc(/C=C/c2cc(/C=C/c3ccc(OC)c(O)c3)ncn2)cc1O,136,80.9,"Activity [4]: Dose-dependent effect; Time [5]: 144 s; Activity [6]: 7%; Activity [7]: 72%; inhibition [8]: Active; Activity [9]: Active; Activity [10]: Dose-dependent effect; Activity [11]: Dose-dependent effect; viability, % of control [3]: 91.8%; IC50 [12]: 2.1 µM"
H-GSNKGAIIGLC-OH,,,viability [13]: 56%
COc1ccc(/C=C/c2cc(O)cc(/C=C/c3ccc(OC)c(O)c3)c2)cc1O,73.5,84.5,IC50 [12]: 1.6 µM
Oc1cccc(/C=C/c2cccc(/C=C/c3cccc(O)c3)c2)c1,47,,
Oc1ccc(/C=C/c2cccc(/C=C/c3ccc(O)cc3)c2)cc1,102,58.4,
Oc1cccc(/C=C/c2cc(O)cc(/C=C/c3cccc(O)c3)c2)c1,59.2,7.1,
CN(C)c1ccc(/C=C/c2cc(O)cc(/C=C/c3ccc(N(C)C)c(O)c3)c2)cc1O,64.4,83.3,IC50 [12]: 3.3 µM
COc1cc(/C=C/c2cc(O)cc(/C=C/c3ccc(O)c(OC)c3)c2)ccc1O,80.9,79,
COc1nc(/C=C/c2ccc(O)c(OC)c2)cc(/C=C/c2ccc(O)c(OC)c2)n1,75.2,68,
CN(C)c1ccc(/C=C/c2cccc(/C=C/c3ccc(N(C)C)c(O)c3)c2)cc1O,101,56,
COc1cc(/C=C/c2cc(/C=C/c3ccc(O)c(OC)c3)ncn2)ccc1O,216,79.3,"Time [5]: 118 s; Activity [6]: 13%; Activity [7]: 67%; inhibition [8]: Active; Activity [9]: Active; viability, % of control [3]: 103%; IC50 [12]: 3.2 µM"
COc1ccc(/C=C/c2cccc(/C=C/c3ccc(OC)c(O)c3)c2)cc1O,69.5,67.9,
COc1ccc(/C=C/c2cc(/C=C/c3ccc(OC)c(O)c3)nc(SC)n2)cc1O,78.8,75.2,
COc1nc(/C=C/c2ccccc2)cc(/C=C/c2ccccc2)n1,,18.8,
CN(C)c1cc(/C=C/c2cc(/C=C/c3ccc(O)c(N(C)C)c3)ncn2)ccc1O,146,83.5,"Time [5]: 118 s; Activity [6]: inactive; Activity [7]: 67%; inhibition [8]: Active; Activity [9]: Active; viability, % of control [3]: 85.3%; IC50 [12]: 3.7 µM"
Oc1ccc(/C=C/c2cc(/C=C/c3ccc(O)cc3)ncn2)cc1,104,64.3,
